Screens deposited in PubChem by several laboratories.
Compounds with a hit are over-represented: about 3.1% of the library has one in this group of screens.
UHRF1 binding: human UHRF1 methylated DNA binding inhibitors; Q96T88; UHRF1 binding to methylated oligo, TR-FRET; inhibition, % at 4.4 µM; 370,000 tested, 0.75% active; in the data active = inhibition above about 21%;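 note: UHRF1 SRA domain binding a hemimethylated CpG hairpin DNA probe; 0% = median of test compound wells and 100% = reference inhibitor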
MBD2 inh: MBD2-methylated oligo binding inhibition; AID 686964; Q9UBB5; TR-FRET, MBD2 binding to methylated oligonucleotide; inhibition, % at 4.4 µM; 370,000 tested, 0.31% active; in the data active = inhibition above about 13%
ATG4B inh: ATG4B (human) cysteine protease inhibition; 340,000 tested, 0.51% active; ATG4B cleavage of LC3-PLA2, NBD-HPC fluorescence, 1 h; inhibition, % at 8.33 µM; AID 504462; Q9Y4P1; in the data active = inhibition above about 40%
Target sequence (Q9Y4P1 whole entry, looked up): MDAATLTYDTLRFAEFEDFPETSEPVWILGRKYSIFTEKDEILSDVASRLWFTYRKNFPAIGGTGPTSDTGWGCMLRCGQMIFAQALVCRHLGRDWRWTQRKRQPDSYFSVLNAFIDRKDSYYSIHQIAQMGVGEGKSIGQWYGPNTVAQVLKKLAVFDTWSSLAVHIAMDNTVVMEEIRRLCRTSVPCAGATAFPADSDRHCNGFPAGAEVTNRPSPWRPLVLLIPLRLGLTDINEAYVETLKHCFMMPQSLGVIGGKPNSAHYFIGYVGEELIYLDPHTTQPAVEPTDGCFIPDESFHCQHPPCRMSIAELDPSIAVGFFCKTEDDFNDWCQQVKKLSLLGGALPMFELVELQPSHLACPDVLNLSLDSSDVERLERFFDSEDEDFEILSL
CSN deneddyl inh: inhibitors of human CSN-mediated cullin deneddylation; Q92905; Purified CSN, SCF-Nedd8-OG deneddylation, fluorescence polarization; inhibition, % at 12.5 µM; 360,000 tested, 0.38% active; AID 651999;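 active = pattern-corrected inhibition above about 35%, with an unprinted fluorescence ratio check between 0.5 and 1.5, limit read from the data, passing the limit was not always enough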;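 note: 0% = enzyme with substrate and 100% = substrate without enzyme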
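Test system: Human Csn5 produced in HEK293T cells | Compound: 12.5 µM single point | Times: 90 min, room temperature | Signal: Fluorescence polarization readout | Read-out basis: % inhibition of substrate cleavage by Csn5 | Controls: no-enzyme wells high, enzyme-with-substrate wells low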
rCAG binder: r(CAG) repeat RNA binding; TO-PRO-1 dye displacement fluorescence; inhibition, % at 3 µM; 370,000 tested, 1.3% active; AID 651821;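 active = inhibition above the plate cutoff, the mean of all test compounds on that plate plus 3 SD, cut at about 35% in these data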;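 note: 0% = DMSO alone and 100% = 100 µM mitoxantrone as full dye displacement; higher means more dye released from RNA so lower well fluorescence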
LEDGF integ inh: blocks HIV-1 LEDGF/p75-dependent DNA integration; TR-FRET IN-LEDGF/p75 DNA integration, Eu/Cy5; inhibition, % at 3.7 µM; 370,000 tested, 0.64% active;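 active = inhibition above the screen-wide mean plus 3 SD, cut at about 13% in these data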;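 note: signal is the Cy5 over europium emission ratio at 671 and 618 nm; 0% = plate median of compound wells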
rCAG binder conf: r(CAG) RNA repeat binding, confirmation; shares compounds with rCAG binder; TO-PRO-1 dye displacement fluorescence; inhibition, % at 3 µM; 4,300 tested, 70% active;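 active = inhibition above a per-plate cutoff, the mean inhibition of sample wells plus 3 SD, cut at about 35% in these data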;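 note: loss of TO-PRO-1 fluorescence as compound displaces dye from 1x1 AA loop RNA; 0% = DMSO only wells and 100% = 100 µM mitoxantrone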
DNA CAG counter: disrupts DNA CAG TO-PRO-1 complex, flagging rCAG hits | inhibition, % at 3 µM | shares compounds with rCAG binder | d(CAG) DNA oligo TO-PRO-1 dye displacement, fluorescence | 4,300 tested, 94% active;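 active = inhibition above its plate's cutoff, the mean test-well inhibition plus 3 SD, cut at about 4.8% in these data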;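 note: 0% = DNA dye mix with DMSO and 100% = 100 µM mitoxantrone; hits displace the dye from DNA and so lower well fluorescence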
Starred values were filed as active, the others as inactive; . = no result shown.

SMILES	UHRF1 binding	MBD2 inh	ATG4B inh	CSN deneddyl inh	rCAG binder	LEDGF integ inh	rCAG binder conf	DNA CAG counter
CCOC(=O)C1=C(C)N=c2s/c(=C/c3cccc(OCC(=O)O)c3)c(=O)n2C1c1ccc(F)cc1 (stereo unspecified)	-5	1	.	.	71*	7	76*	38*
Cc1ccc(N2CC(C(=O)Nc3ccc(S(=O)(=O)Nc4nccs4)cc3)CC2=O)cc1 (stereo unspecified)	0	4	6	-2	36*	2	27	6.7*
CCOC(=O)Nc1nc(C)c(C(=O)c2ccc(Cl)cc2)s1	-4	-4	12	0	6	-2	.	.
O=C(CCCN1C(=O)/C(=C\c2cccs2)SC1=S)Nc1ccccc1O	-1	-1	.	-3	6	2	.	.
Cc1cc(NS(=O)(=O)c2ccc(NC(=O)C(c3ccccc3)c3ccccc3)cc2)no1	0	-2	-4	2	59*	-1	47*	18*
CCCOc1ccc(C2C(C(=O)c3cc4ccccc4o3)=C(O)C(=O)N2c2cc(C)on2)cc1OC (stereo unspecified)	-3	-4	-12	4	40*	-2	76*	42*
O=C(N/N=C/c1ccc([N+](=O)[O-])o1)c1cc(-c2cccc(Br)c2)nc2ccccc12	-4	3	22	8	43*	2	47*	29*
N=C1C2=C3Sc4ccccc4N3CCCC2=NN1c1cccc(S(=O)(=O)O)c1	-1	0	-14	1	38*	1	47*	11*
CC(C)Oc1cccc(-c2n[nH]c(=S)n2N=Cc2cccc([N+](=O)[O-])c2)c1	-2	0	.	.	51*	6	57*	17*
O=C(NNc1c(Cl)cc(Cl)cc1Cl)c1cccc([N+](=O)[O-])c1	-2	-3	0	3	37*	3	6	3
O=C(Nc1cc(S(=O)(=O)N2CCOCC2)ccc1O)c1ccc2c(c1)S(=O)(=O)c1ccccc1C2=O	-2	-6	-27	3	43*	-1	69*	31*
S=c1[nH]nc(-c2cc(-c3ccccc3)n[nH]2)n1/N=C/c1c(Cl)cccc1Cl	-3	2	-4	46*	43*	-2	68*	29*
CCCCCCCC(=O)N/N=C/c1ccncc1	0	6	-1	1	-6	-2	.	.
COc1cc(C2C(C#N)=C(N)OC3=C2C(=O)CC(C)(C)C3)c([N+](=O)[O-])cc1OC (stereo unspecified)	-7	-7	-13	-11	-5	-1	.	.
O=C(NCc1ccco1)c1ccccc1NS(=O)(=O)c1ccc(Cl)s1	1	-1	9	6	20	0	.	.
CCOc1ccc(-n2c(SCc3nc4ccccc4[nH]3)nnc2-c2cccc(Cl)c2)cc1	-4	4	.	.	11	3	.	.
COc1cc(/C=C2\SC(=S)N(c3cccnc3)C2=O)ccc1O	-2	1	-2	149	7	2	.	.
COc1ccc(CCNC(=O)c2cnn(-c3ccccc3)c2N)cc1OC	-2	3	.	.	3	7	.	.
COc1ccc(S(=O)(=O)Nc2c(C(=O)O)[nH]c3ccccc23)c(OC)c1	-1	-1	-2	-4	36*	0	19	4
Cc1ccc(C2=Nn3c(COc4ccc(Cl)cc4)nnc3SC2CC(=O)O)cc1 (stereo unspecified)	0	-3	4	2	47*	1	42*	11*
CCSCCc1nnc(NC(=O)Nc2cccc(C(F)(F)F)c2)s1	7	1	8	1	38*	-5	27	19*
CCn1c(SCC(=O)Nc2ccc(C(N)=O)cc2)nc2sc(C)c(C)c2c1=O	1	-4	.	.	3	1	.	.
Cc1c(C)n(Cc2ccc(-c3ccccc3C(=O)O)cc2)c2ccc(C(=O)N[C@@H](C)c3ccc([N+](=O)[O-])cc3)cc12	1	7	.	.	74*	1	74*	35*
O=C(CN1C(=O)S/C(=C\C=C\c2ccccc2)C1=O)Nc1ccccc1C(=O)O	-2	-5	22	7	77*	6	84*	52*
O=C(O)CCCc1nc(-c2ccc(Cl)cc2)no1	2	1	2	1	1	-4	.	.
SMILES	UHRF1 binding	MBD2 inh	ATG4B inh	CSN deneddyl inh	rCAG binder	LEDGF integ inh	rCAG binder conf	DNA CAG counter
CCC(=O)N(C)C[C@@H]1Oc2cc(Br)ccc2S(=O)(=O)N([C@@H](C)CO)C[C@@H]1C	1	3	.	1	-1	-2	.	.
O=C1NC(=O)C2(CCCc3ccc([N+](=O)[O-])cc32)N1 (stereo unspecified)	-1	-2	.	1	1	2	.	.
Cc1ccc(C)c(NC(=S)NCCSc2ccc(Cl)cc2)c1	0	2	15	0	4	-2	.	.
CSc1ncc(Cl)c(C(=O)Nc2nnc(SC/C=C/c3ccccc3)s2)n1	-1	-5	29	1	66*	4	67*	20*
CCN(c1ccccc1)S(=O)(=O)c1ccc(C(=O)Nc2nnc(-c3ccco3)o2)cc1	-2	0	0	3	57*	-1	45*	15*
CCOc1ccc(-n2c(SCC(=O)Nc3ccc(S(=O)(=O)Nc4cc(C)nc(C)n4)cc3)nnc2-c2ccc(C)cc2)cc1	0	2	.	.	52*	2	58*	18*
O=c1cc(N2CCN(c3cccc(C(F)(F)F)c3)CC2)[nH]c(=O)n1-c1ccccc1	0	-2	.	.	.	2	.	.
N#CCC1(O)C(=O)Nc2ccccc21 (stereo unspecified)	0	-2	.	.	0	-4	.	.
CCCCCCCCN1C(=O)[C@@H](CC(=O)NCCc2ccccc2OC)C[C@@]2(C(=O)OC)C1=C[C@H](C(C)(C)C)O[C@@H]2C	0	-1	.	.	0	-2	.	.
COc1ccccc1CN(Cc1cccnc1)S(=O)(=O)c1ccc(-n2cnnn2)c(OC)c1	2	2	-25	-3	1	-2	.	.
Cc1cnn(-c2ccccc2)c1NC(=O)COCc1ccccc1	1	-3	.	.	0	2	.	.
CC(C)CCN1C(=O)c2ccc(C(=O)Nc3ccccc3C(=O)O)cc2C1=O	-2	0	6	5	55*	3	80*	51*
COc1ccc(C2c3[nH]c4ccccc4c3C[C@H]3C(=O)N(c4ccccc4C(=O)N4CCC[C@H]4C(=O)O)C(=O)N23)cc1 (stereo partly specified)	-2	-5	-6	2	37*	2	51*	16*
